Results published in the RNAGym collection of RNA variant scans (doi:10.1126/science.aae0568).
This sample holds only a part of the variants without activity.

B1: tRNA (parent)
chain: GUUCCGUUGGCGUAAUGGUAACGCGUCUCCCUCCUAAGGAGAAGACUGCGGGUUCGAGUCCCGUACGGAACG

Variants of: B1
Test: yeast fitness relative to wild type (ratio to wild type); higher = fitter; tRNA-Arg(CCU), competitive growth, 37 C, YPD
In short: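 Variants of the tRNA-Arg(CCU) gene, chemically synthesised with a 3% per-site mutation rate at 69 sites, were placed at the native genomic locus in Saccharomyces cerevisiae. The pooled strains were competed in YPD at 37°C for 24 hours in six parallel replicates. Gene amplicons from the start population and from each end population were read by 100-nucleotide paired-end sequencing. Darwinian fitness relative to wild type came from changes in genotype frequencies; genotypes needed ≥ 100 starting reads, and estimates < 0.5 were set to 0.5.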

First: U16G A20G
Second: U16C G18A U28A C31A U32A A57G G67A
The yeast fitness of the first is higher: 1 for the first, 0.962 for the second.

G18A C33A G44A U64C and G17C U19A C30U A36G A70G cannot be ordered by yeast fitness: ≤ 0.5 for the first, ≤ 0.5 for the second.

First: G17C G58C C62U
Second: G17A G25A C34U C55G
The yeast fitness of the first is lower: ≤ 0.5 for the first, 0.532 for the second.

G17A G18C G39C A65U and G18U U26A U59C C66A A70U cannot be ordered by yeast fitness: ≤ 0.5 for the first, ≤ 0.5 for the second.

Compared with G18A U32C A70G, G18U C34U is lower in yeast fitness: 0.599 for the first, ≤ 0.5 for the second.

Compared with G17C, G17U is higher in yeast fitness: 0.7 for the first, 0.851 for the second.

Compared with G17A, G17A C29U G67A is lower in yeast fitness: 0.835 for the first, 0.553 for the second.

Compared with U16C U28C, U16G C29U C31A C46U is lower in yeast fitness: 0.859 for the first, 0.716 for the second.

U16C G48C C62U A65G and G17A C24U C31G A65U cannot be ordered by yeast fitness: ≤ 0.5 for the first, ≤ 0.5 for the second.

Going from G18A C27U C46A to G17C C62G, the yeast fitness rises from 0.528 to 0.57.

First: G18C C34G A45C C66U
Second: U16G C34G A37C
The yeast fitness of the first is higher: 0.775 for the first, 0.706 for the second.

G18A G25A C29G C34A and G18C C62A C66A cannot be ordered by yeast fitness: ≤ 0.5 for the first, ≤ 0.5 for the second.

G18C C62G G67U and G18U U26A G67C cannot be ordered by yeast fitness: ≤ 0.5 for the first, ≤ 0.5 for the second.

First: G18A C31A G44A
Second: G17C U35G
The yeast fitness of the first is lower: 0.534 for the first, 0.554 for the second.

First: G17C A20U U54A C61U
Second: G18A G25A C46U C55A
The yeast fitness of the first is higher: 0.546 for the first, ≤ 0.5 for the second.

Going from U16C G52A G56A to G17C U28A C34G G38A G51A, the yeast fitness falls from 0.69 to 0.512.

First: G17U C46A
Second: G17A G25C A40U
The yeast fitness of the first is higher: 0.785 for the first, 0.574 for the second.

G18A C30G C34G and G18A G23C C30G A36U cannot be ordered by yeast fitness: ≤ 0.5 for the first, ≤ 0.5 for the second.

Compared with G18A A65C, G18A A21C G23U U32A A42U G48C U64A is lower in yeast fitness: 0.759 for the first, 0.529 for the second.

First: G17C A42C C66U
Second: G18A C24A C62U
The yeast fitness of the first is lower: ≤ 0.5 for the first, 0.536 for the second.

Compared with U16G A21U C34G A40U, U16G G39C G56C is lower in yeast fitness: 0.624 for the first, ≤ 0.5 for the second.

Compared with G17U G25A U28G G58A C66G, G17A C46U A65C is higher in yeast fitness: ≤ 0.5 for the first, 0.658 for the second.

Compared with G18A C27U G39A C60A, G18A U47C is higher in yeast fitness: ≤ 0.5 for the first, 0.728 for the second.

Going from G17C C61G C66U to G17A U35G G48C C66U, the yeast fitness rises from ≤ 0.5 to 0.535.

Compared with G18A U19C, U16C U47A G68A is lower in yeast fitness: 0.79 for the first, ≤ 0.5 for the second.

Going from G18C U26A to G18C U26G, the yeast fitness rises from 0.609 to 0.644.

Going from U16G A20C G67C to G18A C31A A43G G50A A57U, the yeast fitness rises from ≤ 0.5 to 0.572.

Going from G18C A42U U54A G58C to U16G A20G A69C, the yeast fitness rises from 0.574 to 0.749.

Compared with U16G U19A G23C C49U, U19A A21G is higher in yeast fitness: ≤ 0.5 for the first, 0.987 for the second.

G17A A20G C29U C33U C60G and G17A C30U A40U A57U cannot be ordered by yeast fitness: ≤ 0.5 for the first, ≤ 0.5 for the second.

G18A C34G C46A C62U A69C and G17A U28C A42C C66U cannot be ordered by yeast fitness: ≤ 0.5 for the first, ≤ 0.5 for the second.

Going from G17C C24A A45C G52A to U16G A57G C62G C66U, the yeast fitness rises from ≤ 0.5 to 0.517.

First: U16G C31U A42U
Second: G17A U32A U54C
The yeast fitness of the first is higher: 0.522 for the first, ≤ 0.5 for the second.

G17C A20G A57G C62U and U16C G18A C24G A45U U47C cannot be ordered by yeast fitness: ≤ 0.5 for the first, ≤ 0.5 for the second.

Compared with G18C C61A, G17A C33A is lower in yeast fitness: 0.627 for the first, 0.53 for the second.

Compared with U19A A21C G25C G68C, G18C G23A G25C A37G A43C U54C C55G G68A is lower in yeast fitness: 0.752 for the first, ≤ 0.5 for the second.

Compared with G17A C33U A36U C46A, G18A C29U C31A is lower in yeast fitness: 0.822 for the first, 0.575 for the second.

G17A U28C A42C U47A C66U and G17C G38C A43C A69U cannot be ordered by yeast fitness: ≤ 0.5 for the first, ≤ 0.5 for the second.

G18A C22U C30U C33U A45C and G18A U19G C60U A69C cannot be ordered by yeast fitness: ≤ 0.5 for the first, ≤ 0.5 for the second.

G18C C29U C34U A36G G58C and G17C C22G C24A C62A cannot be ordered by yeast fitness: ≤ 0.5 for the first, ≤ 0.5 for the second.

Going from G18A U19A C27U G67A to G17A C55U, the yeast fitness rises from ≤ 0.5 to 0.681.

Compared with G17A U19C C66U, U16G G68C A69G is lower in yeast fitness: 0.665 for the first, 0.556 for the second.
